Measured values as given in ChEMBL document CHEMBL4373685, “High affinity rigidified AT2 receptor ligands with indane scaffolds” (Medchemcomm, 2019).
One block for each molecule: values may come before it. The source made the active and inactive calls. The rule behind the calls is not given here.

Tests used:
[1] = Displacement of [125I]-Ang2 from AT2 receptor in porcine uterine myometrial membranes after 1.5 hrs by gamma scintillation gamma scintillation counting analysis; design: species or system Sus scrofa
Method in brief: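 Pig uterine myometrial membranes (10 mg original tissue per tube) with 1 μM losartan to block AT1. Incubated 25 °C for 1.5 h, then filtered and counted by γ-counter. Nonspecific binding with 1 μM Ang II.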

NG108-15 [2] = assay: Agonist activity at AT2 receptor in mouse/rat NG108-15 cells assessed as neurite growth at 10 nM after 3 days by phase contrast microscopic analysis; format: cell-based
Method in brief: (§1)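 NG108-15 neuroblastoma x glioma cells, passages 18–25, in DMEM with 10% FBS and HAT at 37 °C, 7% CO2. Seeded at 3.6 × 10^4 cells per 35 mm dish. Dosed once daily for 3 days starting 24 h after plating; where used, 10 μM PD 123319 was added 30 min before compound. On day 4, phase-contrast micrographs were taken. Cells with a neurite longer than the cell body were scored as % of at least 400 cells. Three independent experiments in duplicate, two-way ANOVA.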

NG108-15 [3] = assay: Agonist activity at AT2 receptor in mouse/rat NG108-15 cells assessed as neurite growth at 10 nM after 3 days in presence of PD123319 by phase contrast microscopic analysis; format: cell-based; method in brief: as §1
NG108-15 [4] = assay: Antagonist activity at AT2 receptor in mouse/rat NG108-15 cells assessed as inhibition of angiotensin-2 induced neurite growth at 10 nM after 3 days in presence of angiotensin-2 by phase contrast microscopic analysis; format: cell-based
Method in brief: (§2)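 NG108-15 cells seeded at 3.6 × 10^4 per 35 mm dish. Compound given once daily for 3 days, starting 24 h after plating, 30 min before 100 nM Ang II. On day 4, phase-contrast micrographs were taken. Cells bearing a neurite longer than the cell body were counted as % of at least 400 cells. Three independent experiments in duplicate, two-way ANOVA.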

NG108-15 [5] = assay: Antagonist activity at AT2 receptor in mouse/rat NG108-15 cells assessed as inhibition of angiotensin-2 induced neurite growth at 100 nM after 3 days in presence of angiotensin-2 by phase contrast microscopic analysis; format: cell-based; method in brief: as §2

Ki [1]: 2.8 nM
Structure (SMILES): CCCCOC(=O)NS(=O)(=O)c1ccc2c(c1-c1ccc(Cn3ccnc3)cc1)CCC2C(C)C (single isomer, unassigned; (+)) [listing 1 of 2 here]

Ki [1]: 3.2 nM
Structure (SMILES): CCCCOC(=O)NS(=O)(=O)c1cc2c(cc1-c1cccc(Cn3ccnc3)c1)CCC2C(C)C (single isomer, unassigned; (+)) [listing 1 of 2 here]

Ki [1]: 2.2 nM
Structure (SMILES): CCCCOC(=O)NS(=O)(=O)c1cc2c(cc1-c1ccc(Cn3ccnc3)cc1)CCC2C(C)C (single isomer, unassigned; (+)) [listing 1 of 2 here]

Structure (SMILES): CCCCOC(=O)NS(=O)(=O)c1cc2c(cc1-c1ccc(Cn3ccnc3)cc1)CCC2C(C)C (single isomer, unassigned; (+)) [listing 2 of 2 here]
Activity (NG108-15 [2]): Active
Activity (NG108-15 [3]): inactive

Structure (SMILES): CCCCOC(=O)NS(=O)(=O)c1cc2c(cc1-c1cccc(Cn3ccnc3)c1)CCC2C(C)C (single isomer, unassigned; (+)) [listing 2 of 2 here]
inhibition (NG108-15 [4]): Active
inhibition (NG108-15 [5]): Active

Structure (SMILES): CCCCOC(=O)NS(=O)(=O)c1ccc2c(c1-c1ccc(Cn3ccnc3)cc1)CCC2C(C)C (single isomer, unassigned; (+)) [listing 2 of 2 here]
inhibition (NG108-15 [4]): Active
inhibition (NG108-15 [5]): Active

Ki [1]: 127 nM
Structure (SMILES): CCCCOC(=O)NS(=O)(=O)c1ccc2c(c1-c1ccc(Cn3ccnc3)cc1)CCC2C(C)C (single isomer, unassigned; (-)) [listing 1 of 2 here]

Ki [1]: 223 nM
Structure (SMILES): CCCCOC(=O)NS(=O)(=O)c1ccc2c(c1-c1cccc(Cn3ccnc3)c1)CCC2C(C)C (single isomer, unassigned; (-)) [listing 1 of 2 here]

Ki [1]: 7 nM
Structure (SMILES): CCCCOC(=O)NS(=O)(=O)c1cc2c(cc1-c1cccc(Cn3ccnc3)c1)CCC2C(C)C (single isomer, unassigned; (-)) [listing 1 of 2 here]

Ki [1]: 5.9 nM
Structure (SMILES): CCCCOC(=O)NS(=O)(=O)c1cc2c(cc1-c1ccc(Cn3ccnc3)cc1)CCC2C(C)C (single isomer, unassigned; (-)) [listing 1 of 2 here]

Structure (SMILES): CCCCOC(=O)NS(=O)(=O)c1cc2c(cc1-c1ccc(Cn3ccnc3)cc1)CCC2C(C)C (single isomer, unassigned; (-)) [listing 2 of 2 here]
Activity (NG108-15 [2]): Active
Activity (NG108-15 [3]): inactive

Structure (SMILES): CCCCOC(=O)NS(=O)(=O)c1cc2c(cc1-c1cccc(Cn3ccnc3)c1)CCC2C(C)C (single isomer, unassigned; (-)) [listing 2 of 2 here]
Activity (NG108-15 [2]): Active
Activity (NG108-15 [3]): inactive

Structure (SMILES): CCCCOC(=O)NS(=O)(=O)c1ccc2c(c1-c1ccc(Cn3ccnc3)cc1)CCC2C(C)C (single isomer, unassigned; (-)) [listing 2 of 2 here]
Activity (NG108-15 [2]): Active
Activity (NG108-15 [3]): inactive

Structure (SMILES): CCCCOC(=O)NS(=O)(=O)c1ccc2c(c1-c1cccc(Cn3ccnc3)c1)CCC2C(C)C (single isomer, unassigned; (-)) [listing 2 of 2 here]
inhibition (NG108-15 [4]): Active
inhibition (NG108-15 [5]): Active

Ki [1]: 53.5 nM
Structure (SMILES): CCCCOC(=O)NS(=O)(=O)c1ccc2c(c1-c1cccc(Cn3ccnc3)c1)CCC2C(C)C (stereo in doubt; 8b) [listing 1 of 2 here]

Structure (SMILES): CCCCOC(=O)NS(=O)(=O)c1ccc2c(c1-c1cccc(Cn3ccnc3)c1)CCC2C(C)C (stereo in doubt; 8b) [listing 2 of 2 here]
inhibition (NG108-15 [4]): Active
inhibition (NG108-15 [5]): Active
